Experimental data published in ChEMBL document CHEMBL4689842, “EUbOPEN Chemogenomics Library wave 1” (2021).

Experiments:
Assay type in all cases: toxicity, cell-based
[1] = test system: Fibroblast; assay: Incucyte cell viability with human fibroblast; details: 10 µM, compound concentration 10 uM; further: filed as whole numbers so only -1 and 0 and 1 occur
[2] = test system: Fibroblast; assay: Multiplex assay against human fibroblast
In short: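 At seeding, live cells were stained with Hoechst33342, BioTracker Green Microtubule Cytoskeleton Dye, MitoTracker Red and Annexin V Alexa Fluor 680. After compound addition they were imaged on a CQ1 microscope at 37°C and 5% CO2, and CellPathfinder machine-learning gating sorted them into Hoechst high-intensity objects or normal cells, with normal cells further split into healthy, pyknosed or fragmented nuclei and pyknosed cells into mitotic or apoptotic. Tubulin, mitochondrial-mass and membrane-permeability phenotypes are given as per cents of cells with healthy nuclei.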

[3] = test system: U2OS; assay: Incucyte cell viability with U2OS; details: human, 10 µM, compound concentration 10 uM; further: filed as whole numbers so only -1 and 0 and 1 occur
[4] = 0 h, replicate number 1, timepoint 0 hours
[5] = 12 h, 1 µM, compound concentration 1 uM, replicate 1
[6] = 12 h, 1 µM, compound concentration 1 uM, replicate 2
[7] = 12 h, 10 µM, compound concentration 10 uM, replicate 1
[8] = 12 h, 10 µM, compound concentration 10 uM, replicate 2
[9] = 24 h, 1 µM, compound concentration 1 uM, replicate 1
[10] = 24 h, 1 µM, compound concentration 1 uM, replicate 2
[11] = 24 h, 10 µM, compound concentration 10 uM, replicate 1
[12] = 24 h, 10 µM, compound concentration 10 uM, replicate 2
[13] = 48 h, 1 µM, compound concentration 1 uM, replicate 1
[14] = 48 h, 1 µM, compound concentration 1 uM, replicate 2
[15] = 48 h, 10 µM, compound concentration 10 uM, replicate 1
[16] = 48 h, 10 µM, compound concentration 10 uM, replicate 2

CNc1oc(-c2cccc3ccccc23)nc1C#N
Growth Rate [1, 4]: 0 | Growth Rate ([1]; 6 h, replicate number 2, timepoint 6 hours): 1 | Population Apoptotic (%) [2, 5]: 75% | Population Fragmented Nuclei (%) [2, 5]: 65% | Population Healthy Nuclei (%) [2, 5]: 23% | Population Hoechst High Intensity Objects (%) [2, 5]: 70% | Population Membrane Permeable-Phenotype (%) [2, 5]: 25% | Population Mitochondria Different-Phenotype (%) [2, 5]: 0% | Population Mitotic Cells (%) [2, 5]: 25% | Population Normal (%) [2, 5]: 29% | Population Pyknosed Nuclei (%) [2, 5]: 10% | Population Tubulin-Different-Phenotype (%) [2, 5]: 14% | Total Cell Count [2, 5]: 381 | Population Apoptotic (%) [2, 6]: 0% | Population Fragmented Nuclei (%) [2, 6]: 29% | Population Healthy Nuclei (%) [2, 6]: 67% | Population Hoechst High Intensity Objects (%) [2, 6]: 15% | Population Membrane Permeable-Phenotype (%) [2, 6]: 3% | Population Mitochondria Different-Phenotype (%) [2, 6]: 11% | Population Mitotic Cells (%) [2, 6]: 100% | Population Normal (%) [2, 6]: 84% | Population Pyknosed Nuclei (%) [2, 6]: 2% | Population Tubulin-Different-Phenotype (%) [2, 6]: 7% | Total Cell Count [2, 6]: 100 | Population Apoptotic (%) [2, 7]: 92% | Population Fragmented Nuclei (%) [2, 7]: 41% | Population Healthy Nuclei (%) [2, 7]: 23% | Population Hoechst High Intensity Objects (%) [2, 7]: 64% | Population Membrane Permeable-Phenotype (%) [2, 7]: 0% | Population Mitochondria Different-Phenotype (%) [2, 7]: 0% | Population Mitotic Cells (%) [2, 7]: 7% | Population Normal (%) [2, 7]: 35% | Population Pyknosed Nuclei (%) [2, 7]: 35% | Population Tubulin-Different-Phenotype (%) [2, 7]: 0% | Total Cell Count [2, 7]: 3193 | Population Apoptotic (%) [2, 8]: 80% | Population Fragmented Nuclei (%) [2, 8]: 55% | Population Healthy Nuclei (%) [2, 8]: 16% | Population Hoechst High Intensity Objects (%) [2, 8]: 46% | Population Membrane Permeable-Phenotype (%) [2, 8]: 1% | Population Mitochondria Different-Phenotype (%) [2, 8]: 3% | Population Mitotic Cells (%) [2, 8]: 19% | Population Normal (%) [2, 8]: 53% | Population Pyknosed Nuclei (%) [2, 8]: 28% | Population Tubulin-Different-Phenotype (%) [2, 8]: 24% | Total Cell Count [2, 8]: 92 | Population Apoptotic (%) [2, 9]: 33% | Population Fragmented Nuclei (%) [2, 9]: 66% | Population Healthy Nuclei (%) [2, 9]: 27% | Population Hoechst High Intensity Objects (%) [2, 9]: 70% | Population Membrane Permeable-Phenotype (%) [2, 9]: 6% | Population Mitochondria Different-Phenotype (%) [2, 9]: 0% | Population Mitotic Cells (%) [2, 9]: 66% | Population Normal (%) [2, 9]: 29% | Population Pyknosed Nuclei (%) [2, 9]: 5% | Population Tubulin-Different-Phenotype (%) [2, 9]: 3% | Total Cell Count [2, 9]: 391 | Population Apoptotic (%) [2, 10]: 25% | Population Fragmented Nuclei (%) [2, 10]: 28% | Population Healthy Nuclei (%) [2, 10]: 67% | Population Hoechst High Intensity Objects (%) [2, 10]: 6% | Population Membrane Permeable-Phenotype (%) [2, 10]: 1% | Population Mitochondria Different-Phenotype (%) [2, 10]: 10% | Population Mitotic Cells (%) [2, 10]: 75% | Population Normal (%) [2, 10]: 93% | Population Pyknosed Nuclei (%) [2, 10]: 3% | Population Tubulin-Different-Phenotype (%) [2, 10]: 21% | Total Cell Count [2, 10]: 113 | Population Apoptotic (%) [2, 11]: 93% | Population Fragmented Nuclei (%) [2, 11]: 44% | Population Healthy Nuclei (%) [2, 11]: 24% | Population Hoechst High Intensity Objects (%) [2, 11]: 66% | Population Membrane Permeable-Phenotype (%) [2, 11]: 1% | Population Mitochondria Different-Phenotype (%) [2, 11]: 0% | Population Mitotic Cells (%) [2, 11]: 6% | Population Normal (%) [2, 11]: 33% | Population Pyknosed Nuclei (%) [2, 11]: 31% | Population Tubulin-Different-Phenotype (%) [2, 11]: 0% | Total Cell Count [2, 11]: 2998 | Population Apoptotic (%) [2, 12]: 81% | Population Fragmented Nuclei (%) [2, 12]: 57% | Population Healthy Nuclei (%) [2, 12]: 16% | Population Hoechst High Intensity Objects (%) [2, 12]: 44% | Population Membrane Permeable-Phenotype (%) [2, 12]: 3% | Population Mitochondria Different-Phenotype (%) [2, 12]: 3% | Population Mitotic Cells (%) [2, 12]: 18% | Population Normal (%) [2, 12]: 55% | Population Pyknosed Nuclei (%) [2, 12]: 25% | Population Tubulin-Different-Phenotype (%) [2, 12]: 26% | Total Cell Count [2, 12]: 116 | Population Apoptotic (%) [2, 13]: 40% | Population Fragmented Nuclei (%) [2, 13]: 71% | Population Healthy Nuclei (%) [2, 13]: 23% | Population Hoechst High Intensity Objects (%) [2, 13]: 77% | Population Membrane Permeable-Phenotype (%) [2, 13]: 22% | Population Mitochondria Different-Phenotype (%) [2, 13]: 4% | Population Mitotic Cells (%) [2, 13]: 60% | Population Normal (%) [2, 13]: 22% | Population Pyknosed Nuclei (%) [2, 13]: 5% | Total Cell Count [2, 13]: 411 | Population Apoptotic (%) [2, 14]: 80% | Population Fragmented Nuclei (%) [2, 14]: 75% | Population Healthy Nuclei (%) [2, 14]: 19% | Population Hoechst High Intensity Objects (%) [2, 14]: 78% | Population Membrane Permeable-Phenotype (%) [2, 14]: 31% | Population Mitochondria Different-Phenotype (%) [2, 14]: 0% | Population Mitotic Cells (%) [2, 14]: 20% | Population Normal (%) [2, 14]: 21% | Population Pyknosed Nuclei (%) [2, 14]: 4% | Population Tubulin-Different-Phenotype (%) [2, 14]: 4% | Total Cell Count [2, 14]: 519 | Population Apoptotic (%) [2, 15]: 85% | Population Fragmented Nuclei (%) [2, 15]: 47% | Population Healthy Nuclei (%) [2, 15]: 22% | Population Hoechst High Intensity Objects (%) [2, 15]: 65% | Population Membrane Permeable-Phenotype (%) [2, 15]: 0% | Population Mitochondria Different-Phenotype (%) [2, 15]: 0% | Population Mitotic Cells (%) [2, 15]: 14% | Population Normal (%) [2, 15]: 34% | Population Pyknosed Nuclei (%) [2, 15]: 30% | Population Tubulin-Different-Phenotype (%) [2, 15]: 0% | Total Cell Count [2, 15]: 2643 | Population Fragmented Nuclei (%) [2, 16]: 46% | Population Healthy Nuclei (%) [2, 16]: 23% | Population Hoechst High Intensity Objects (%) [2, 16]: 69% | Population Normal (%) [2, 16]: 30% | Population Tubulin-Different-Phenotype (%) [2, 16]: 1% | Total Cell Count [2, 16]: 2437 | Growth Rate [3, 4]: 0 | Growth Rate ([3]; 18 h, replicate number 2, timepoint 18 hours): 1 | Growth Rate ([3]; 24 h, replicate number 2, timepoint 24 hours): 1
